According to ChEMBL document CHEMBL1159012, “Anti-aids agents, 6. Salaspermic acid, an anti-HIV principle from Tripterygium wilfordii, and the structure-activity correlation with its related compounds” (J Nat Prod, 1992):
Converted amounts (≈) assume the structure as drawn. The source made the active and inactive calls. The rule behind the calls is not given here.

What was measured:
[1] = tested on: Human immunodeficiency virus 1; assay: Antiviral activity against HIV 3B infected human H9 cells assessed as inhibition of p24 antigen release; assay type: functional; conditions: Human immunodeficiency virus 1, 3B, read-out: ED50 (the source's name)
Procedure, shortened: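 H9 lymphocytes (3.5×10^6 cells/ml) exposed to HIV-1 HTLV-IIIB at 0.01-0.1 TCID50/cell for 1 h at 37°, then washed and resuspended at 4×10^5 cells/ml. Mixed with an equal volume of compound diluted in medium and cultured 3 days at 37°. Virus released into the medium measured by p24 antigen capture. EC50 read graphically from a plot of % inhibition versus concentration.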

[2] = tested on: H9; assay: Cytotoxicity against human H9 cells; assay type: cell-based
Procedure, shortened: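 Uninfected H9 lymphocytes were handled in parallel with the infected cultures: 1 h mock exposure at 37°, washing, resuspension at 4×10^5 cells/ml, and 3 days at 37° with an equal volume of compound diluted in medium. Cell density was counted with a Coulter counter. IC50 was read graphically from a plot of % inhibition versus concentration.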

[3] = biological target: T1, Human immunodeficiency virus type 1 reverse transcriptase (Human immunodeficiency virus 1, UniProt Q72547); assay: Inhibition of HIV1 recombinant reverse transcriptase expressed in Escherichia coli using poly(rG)-oligo(dC) template
[4] = biological target: T1, Human immunodeficiency virus type 1 reverse transcriptase; assay: Inhibition of HIV1 recombinant reverse transcriptase expressed in Escherichia coli using poly(dC)-oligo(dG) template
[5] = biological target: T1, Human immunodeficiency virus type 1 reverse transcriptase; assay: Inhibition of HIV1 recombinant reverse transcriptase expressed in Escherichia coli using poly(rU)-oligo(dA) template
[6] = Inhibition of HIV2 reverse transcriptase using poly(rC)-oligo(dG) template; set-up: species or system Human immunodeficiency virus 2
Procedure, shortened: (§1)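 Reverse transcriptase purified from E. coli expressing it: HIV-1 from JM109 carrying pKRT2, HIV-2 from a strain bearing pASRT2. HIV-2 enzyme was run with poly(rC)·oligo(dG). EC50 values were reported.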

[7] = biological target: Human immunodeficiency virus type 1 reverse transcriptase (Human immunodeficiency virus 1) (UniProt Q72547); assay: Inhibition of RNAse activity of HIV1 recombinant reverse transcriptase using poly(dT).[3H]poly(rA) template at 100 ug/ml
Procedure, shortened: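 The RNase H activity of purified HIV-1 reverse transcriptase, expressed in E. coli JM109/pKRT2, was assayed with poly(dT)·[3H]poly(rA) as substrate. Compound was tested at 100 µg/ml.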

[8] = biological target: T1, Human immunodeficiency virus type 1 reverse transcriptase; assay: Inhibition of HIV1 recombinant reverse transcriptase expressed in Escherichia coli using poly(rA)-oligo(dT) template
[9] = biological target: Human immunodeficiency virus type 1 reverse transcriptase (Human immunodeficiency virus 1) (UniProt Q72547); assay: Inhibition of HIV1 recombinant reverse transcriptase expressed in Escherichia coli using poly(rG)-oligo(dC) template at 100 ug/ml
[10] = biological target: T1, Human immunodeficiency virus type 1 reverse transcriptase; assay: Inhibition of HIV1 recombinant reverse transcriptase expressed in Escherichia coli using poly(rC)-oligo(dG) template
[11] = biological target: Human immunodeficiency virus type 1 reverse transcriptase (Human immunodeficiency virus 1) (UniProt Q72547); assay: Inhibition of DNA polymerase activity of HIV1 recombinant reverse transcriptase; procedure, shortened: as §1
[12] = biological target: Human immunodeficiency virus type 1 reverse transcriptase (Human immunodeficiency virus 1) (UniProt Q72547); assay: Inhibition of HIV1 recombinant reverse transcriptase expressed in Escherichia coli using poly(rU)-oligo(dA) template at 100 ug/ml

Compound	EC50 [1] [µM]	IC50 [2] [µM]	other results
C[C@H]1C(=O)CC[C@@H]2[C@]1(C)CC[C@H]1[C@@]2(C)CC[C@@]2(C)[C@@H]3C[C@@](C)(C(=O)O)CC[C@]3(C)CC[C@]12C	59	44	
C[C@@H]1[C@@]23CC[C@H]4[C@@](C)(CC[C@@]5(C)[C@@H]6C[C@](C)(C(=O)O)CC[C@]6(C)CC[C@]45C)[C@@H]2C[C@@H](O)[C@@]1(O)OC3	103	64	
C[C@H]1C(=O)CC[C@@H]2[C@]1(C)CC[C@H]1[C@@]2(C)CC[C@@]2(C)[C@@H]3CC(C)(C)CC[C@]3(C)[C@H](O)C[C@]12C	2	8	
C[C@H]1C(=O)CC[C@H]2[C@]3(C)CC[C@@]4(C)[C@@H]5CC(C)(C)C(=O)C[C@]5(C)C(=O)C[C@]4(C)[C@H]3C[C@@H](O)[C@]12C	> 106	106	
C[C@H]1C(=O)CC[C@@H]2[C@]1(C)CC[C@H]1[C@@]2(C)CC[C@@]2(C)[C@@H]3C[C@](C)(CO)CC[C@]3(CO)CC[C@]12C	11	15	
C[C@H]1C(=O)CC[C@@H]2[C@]1(C)CC[C@H]1[C@@]2(C)CC[C@@]2(C)[C@@H]3CC(C)(C)CC[C@]3(C(=O)O)CC[C@]12C	15	22	
C[C@H]1C(=O)CC[C@@H]2[C@]1(C)CC[C@H]1[C@@]2(C)CC[C@@]2(C)[C@@H]3CC(C)(C)CC[C@]3(OO)CC[C@]12C	38	38	
C[C@H]1C(=O)CC[C@@H]2[C@]1(C)CC[C@H]1[C@@]2(C)CC[C@@]2(C)[C@@H]3C[C@@](C)(CO)CC[C@]3(CO)CC[C@]12C	13	20	
C[C@H]1C(=O)CC[C@@H]2[C@]1(C)CC[C@H]1[C@@]2(C)CC[C@@]2(C)[C@@H]3CC(C)(C)CC[C@]3(CO)CC[C@]12C [CANOPHYLLOL]	4	18	
C[C@H]1C(=O)CC[C@@H]2[C@]1(C)CC[C@H]1[C@@]2(C)CC[C@@]2(C)[C@@H]3C[C@](C)(C(=O)O)CC[C@]3(C)CC[C@]12C [MAYTENOIC ACID]	66	44	
C[C@@H]1[C@@]23CC[C@H]4[C@@](C)(CC[C@@]5(C)[C@@H]6C[C@](C)(C(=O)O)CC[C@]6(C)CC[C@]45C)[C@@H]2CC[C@@]1(O)OC3 [SALASPERMIC ACID]	10	53	EC50 [3]: > 212 µM; EC50 [4]: 159 µM; EC50 [5]: > 212 µM; EC50 [6]: 100 µg/mL (≈ 212 µM); Activity [7]: inactive; EC50 [8]: 33.8 µM; inhibition [9]: 4%; EC50 [10]: 31.7 µM; Activity [11]: Active; inhibition [12]: 37%
